Compound activity as filed in PubChem.
MPTP inh – mitochondrial permeability transition pore inhibitors, primary screen, biochemical, isolated mouse mitochondria, absorbance | actives 1.4% (n = 360,000) | Ca2+ swelling absorbance, 30 min | inhibition, % at 10 µM;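 active = inhibition of 50% or more, scaled per plate between neutral and stimulator controls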
ATG4B inhibitor – ATG4B protease inhibitors, primary screen, biochemical, fluorescence, uHTS | ATG4B cleavage of LC3-PLA2, NBD-HPC fluorescence, 1 h | inhibition, % at 8.33 µM | actives 0.51% (n = 340,000) | AID 504462, 2011; in the data active = inhibition above about 40%
Target sequence (Q9Y4P1 whole entry, looked up): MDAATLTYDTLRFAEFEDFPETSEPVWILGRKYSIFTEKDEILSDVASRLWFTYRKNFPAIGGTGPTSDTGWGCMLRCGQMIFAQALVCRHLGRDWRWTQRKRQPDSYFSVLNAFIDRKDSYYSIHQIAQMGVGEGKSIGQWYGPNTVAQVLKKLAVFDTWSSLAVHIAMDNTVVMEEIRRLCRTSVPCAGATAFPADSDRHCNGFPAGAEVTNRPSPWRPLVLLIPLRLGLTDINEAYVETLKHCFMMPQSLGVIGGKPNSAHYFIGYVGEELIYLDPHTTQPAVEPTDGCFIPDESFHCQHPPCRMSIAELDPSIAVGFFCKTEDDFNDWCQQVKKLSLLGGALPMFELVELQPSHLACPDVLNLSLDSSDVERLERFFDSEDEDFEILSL
MT1-MMP act inh – blockers of MT1-MMP proenzyme processing, primary screen, HT1080 RFP-PRO-GFP cells, GFP/RFP fluorescence; Matrix metalloproteinase-14 (Homo sapiens), P50281; GFP/RFP ratio fluorescence, overnight; percent of plate control window, DMSO zero; GFP/RFP ratio change, % at 20 µM; actives 0.061% (n = 360,000); AID 651647, 2012;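 active = GFP/RFP ratio change of at least 30% with cell ATP level not reduced by more than half and red fluorescence within 50% of control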
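Compound: 20 µM single dose, 1% DMSO / System: HT1080 RFP-PRO-GFP cells / Controls: DMSO and RFP-L50D-GFP cell wells / Read-out basis: GFP/RFP fluorescence ratio / Schedule: overnight compound exposure at 37 °C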
SKN-1 inh – suppressors of acrylamide-induced Pgst-4::GFP reporter in worms, primary screen, SKN-1 inhibitor project, whole organism, uHTS, GFP/RFP fluorescence ratio, strain VP596. AID 624304, 2012. C. elegans VP596 Pgst-4::GFP/RFP ratio, 24 h. actives 0.49% (n = 360,000). inhibition, % at 21.8 µM;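 active = interference check ratio from 0.5 to 1.5 plus GFP to RFP signal ratio inhibition reaching or exceeding a fixed threshold, cut at about 30% in these data, passing the limit was not always enough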
Rh123 counter – fluorescence retest of MPTP screen hits in isolated mitochondria, single concentration. actives 78% (n = 5,000). shares compounds with MPTP inh. AID 624504, 2012. membrane potential, Rhodamine 123 fluorescence. inhibition, % at 10 µM; in the data active = inhibition above about 22%
MPTP swell DR – mitochondrial permeability transition pore inhibitors, dose response, biochemical, absorbance, uHTS hits | shares compounds with MPTP inh | isolated mitochondria swelling | IC50, µM | actives 58% (n = 780); in the data active = IC50 below about 20 µM
MPTP cs DR – fluorescent counter-screen in isolated mitochondria, dose response, counter-screen for MPTP inhibitor project, biochemical, fluorescence, uHTS hits; shares compounds with MPTP inh; isolated mitochondria counterscreen, fluorescence read-out; IC50, µM; actives 49% (n = 780); AID 651564, 2012; in the data active = IC50 below about 80 µM
MT1-MMP conf – MT1-MMP activation inhibitors, hit retest, confirmation, single concentration, fluorescence, HT1080 RFP-PRO-GFP cells; inhibition, % at 20 µM; AID 652235, 2013; GFP and RFP fluorescence ratio, overnight; actives 10% (n = 200); shares compounds with MT1-MMP act inh;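 active = inhibition of at least 50% in the primary cell screen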
Numbers stand for hits; - = inactive; . = no result given. Shown are actives, neighbours in structure and some others; about 2.3% of the full set was active somewhere.

SMILES	MPTP inh	ATG4B inhibitor	MT1-MMP act inh	SKN-1 inh	MT1-MMP conf	others
CC(=O)Nc1ccc(S(=O)(=O)N(C)c2ccc(OCC(=O)OCC(=O)NCc3ccco3)cc2)cc1	-	-	-	-	.
COc1ccccc1CNC(=O)CCc1nc2ccccc2c(=O)[nH]1	-	-	-	-	.
COc1cc(C(=O)Nc2ccc(O)cc2C(=O)O)ccc1OC(C)=O	-	-	37	-	-
Cc1ccc2c(c1)C(C)(C)[C@]1(C)NC(=O)CCN21	-	-	35	-	-
CC1CCN(C(=O)c2[nH]cnc2C(=O)NCc2ccc(CNC(=O)OC(C)(C)C)cc2)CC1	-	-	-	-	.
CCCCOc1cccc(-c2cc(C(=O)NNC(=S)NCC)c3ccccc3n2)c1	-	-	39	-	-
O=C(NNc1c2ccccc2nc2ccccc12)c1ccccc1O	87	-	32	-	-	Rh123 counter=43
COCCOc1cc(Nc2nnc(C(F)(F)F)s2)c(Cl)cc1Cl	80	-	-	-	.	Rh123 counter=90
C/C=N/NC(=O)c1cc(Br)ccc1O	-	-	-	-	.
CCn1c(N)nc2c1c(=O)n(C)c(=O)n2C	-	-	-	-	.
Cc1ccc(S(=O)(=O)/N=C(/Nc2ccc([N+](=O)[O-])cc2)c2ccccc2)cc1	-	-	.	-	.
CCN(CC)c1ccc(/C=C2\C(=O)N(c3nnc(C)c(=O)[nH]3)N=C2C)cc1	-	-	33	-	-
Cc1cccc(CSc2nc3[nH]ncc3c(=O)[nH]2)c1	-	-	35	-	-
Cc1cccc(OCC(=O)Nc2ccncc2)c1C	82	-	-	-	.	Rh123 counter=87
CCCCNC(=S)Nc1ccc(-c2nc3ccc(C)cc3s2)cc1	88	-	-	-	.	Rh123 counter=87
CCOc1cccc(C(=O)Nc2cc(C)ccc2NC(=O)c2ccco2)c1	-	-	-	-	.
O=C(Cc1cccc(C(F)(F)F)c1)NCc1cccc(Cl)c1	-	-	-	-	.
O=C(COC(=O)CN1C(=O)c2ccccc2C1=O)Nc1ccccc1C(F)(F)F	-	.	-	-	.
Cc1cc2cc(CNC(=O)Cc3ccc([N+](=O)[O-])cc3)ccc2n1C	-	-	42	39	-
CCN(CC)C(=O)CSC(Nc1ccc(F)cc1)=C(C#N)C#N	-	-	-	-	.
Oc1ccccc1-c1cc(-c2ccccc2)n[nH]1	-	-	-	-	.
CCN1/C(=C\C=C2\C(=O)N(c3ccccc3)C(=S)N2C)Sc2ccccc21	-	-	39	-	-
O=c1c2ccccc2oc2cc(-c3ccc4cc[nH]c4c3)ccc12	-	-	-	-	.
CC(C)N1CCC2(CC1)N=C(c1ccc3c(c1)OCO3)CC(c1cc(Cl)ccc1O)N2 (stereo unspecified)	69	-	-	-	.	Rh123 counter=-
CC1C/C(=C/c2cccs2)C(=O)/C(=C/c2cccs2)C1 (stereo unspecified)	-	-	-	-	.
SMILES	MPTP inh	ATG4B inhibitor	MT1-MMP act inh	SKN-1 inh	MT1-MMP conf	others
COc1cc(N(C)C)ccc1C=c1c2ccccc2n2c1cc(-c1ccccc1)[n+]2C	56	-	65	-	65	Rh123 counter=77
COc1ccc([N+](=O)[O-])cc1NC(=O)C(C)c1ccccc1 (stereo unspecified)	-	-	-	-	.
COc1ccc(Nc2nc(-c3c[nH]c4ccccc34)cs2)cc1	-	-	33	-	-
O=C(Nc1ccc(O)c2c(=O)cc(-c3ccccc3Cl)oc12)c1ccc(Cl)c(Cl)c1	-	-	-	-	.
COC(=O)/C=C1/SC(=NC(=O)c2cccc([N+](=O)[O-])c2)NC1=O	-	-	-	-	.
Cc1cc2ccccc2n1CCNC(=O)C(C)Oc1ccccc1 (stereo unspecified)	-	-	38	-	-
O=C1c2cccc(NCCCNCCO)c2C(=O)c2cccc(NCCCNCCO)c21	-	-	68	-	55
CC(C)CN(C(=O)COc1ccccc1C(=O)NCc1ccccc1)C1CCS(=O)(=O)C1 (stereo unspecified)	-	.	-	-	.
Cc1cc2cc(CNC(=O)C3CCCC3)ccc2n1C	-	-	35	-	-
CC1=NN(c2ccccc2)C(=O)/C1=C/C=C/c1ccc(N(C)C)cc1	-	-	55	-	-
C[N+]1=C(/C=C/Nc2ccccc2Cl)C(C)(C)c2ccccc21	-	-	52	-	-
Nc1nc(-c2ccc(Cl)cc2)c(N=Nc2ccc(S(=O)(=O)N3CCOCC3)cc2)s1	-	-	57	-	55
Cc1sc2ncnc(N3CCC(C(=O)N(C)CC(=O)Nc4ccc(Cl)c(C(F)(F)F)c4)CC3)c2c1C	-	-	-	-	.
CO[C@H]1CN(C)C(=O)c2cc(NC(=O)C3CCOCC3)ccc2OC[C@H](C)N(Cc2nccs2)C[C@H]1C	-	.	-	-	.
Cc1cc(C(=O)NNC(=O)Nc2ccc(Cl)cc2)no1	-	-	-	-	.
CN1C(=O)/C(=C\c2cc(N=Nc3ccccc3)ccc2O)SC1=S	100	-	32	-	83	Rh123 counter=76
Nc1ccc(N2CCCCC2)cc1N1CCCCC1	-	-	47	-	-
CCOc1ccc(NS(=O)(=O)c2cc(C(=O)N3CCCC3)ccc2Cl)cc1	-	-	-	-	.
CN(C)c1ccc(C=c2c3ccccc3n3c2c2c([n+]3C)CCCC2)cc1	65	-	82	-	57	Rh123 counter=76
Cc1ccc(S(=O)(=O)/N=C2\C=C(NS(=O)(=O)c3ccccc3)C(=O)c3ccccc32)c(C)c1	-	-	39	-	-
COc1ccc(-c2oc3ccc(-c4ccc(OC)nc4)cc3c2C#CC2(O)CCCCC2)cc1	-	-	32	-	-
Cc1cc(=O)n2[nH]c(-c3ccc(C(C)(C)C)cc3)cc2n1	-	-	34	-	-
CCC(C(=O)OCC(=O)Nc1cc(Cl)cc(Cl)c1)c1ccccc1 (stereo unspecified)	82	-	-	-	.	Rh123 counter=90
Cc1cc([N+](=O)[O-])nn1CCCC(=O)Nc1ccc(Cl)cc1Cl	-	-	-	-	.
